Type in all cases: functional
Assay [1] concerns Staphylococcus aureus. In words: Antibacterial activity against Staphylococcus aureus (#13709). Summed up: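 Trypticase soy broth culture was grown at 37 °C. The overnight suspension was mixed with compound in 4% DMSO in water, giving a final inoculum of about 10⁵-10⁶ CFU/well, in duplicate. Growth was read as A595 after 24 h. MIC is a concentration range, full inhibition at the higher and viability at the lower. Ampicillin and tetracycline were included as controls.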

Assay [2] has as its system Enterococcus faecalis. The assay is described as follows: Antibacterial activity against Enterococcus faecalis (#29212). Summed up:
(§1)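 Run as a duplicate broth microdilution in Todd-Hewitt broth. An overnight culture was added to compound in 4% DMSO in water, giving about 10⁵-10⁶ CFU/well, and incubated at 37 °C. Growth was read as A595 at 24 h. MIC is given as a concentration range: complete inhibition at the upper concentration, viable cells at the lower. Ampicillin and tetracycline served as controls.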

For assay [3], the system named is Klebsiella pneumoniae. The assay is described as follows: Antibacterial activity against Klebsiella pneumoniae (#13883). Summed up: (§2)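 Bacteria were grown in nutrient broth at 37 °C. An overnight culture was added to compound in 4% DMSO/water, giving about 10⁵-10⁶ CFU/well, in duplicate. Absorbance at 595 nm was read after 24 h. MIC is reported as a range between the lowest concentration with complete growth inhibition and the next lower concentration with viable cells. Ampicillin and tetracycline were positive controls.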

Assay [4] deals with Escherichia coli. In words: Antibacterial activity against Escherichia coli (#25922). The method, boiled down: as §2
Assay [5] has as its system Escherichia coli. The assay is described as follows: Antibacterial activity against Escherichia coli.
Assay [6] concerns Streptococcus pyogenes. The assay is described as follows: Antibacterial activity against Streptococcus pyogenes. The method, boiled down:
as §1

For assay [7], the system named is Streptococcus pyogenes. In words: Antibacterial activity against Streptococcus pyogenes (#49399).
For assay [8], the system named is Streptococcus pyogenes. The assay is described as follows: Antibacterial activity against Streptococcus pyogenes (#14289). The method, boiled down:
as §1

Each structure is given as a SMILES string. Converted amounts (≈) assume the structure as drawn.

For the compound `COC(=O)c1ccc(NC2CCN(c3nc(N)c4cc(OC)c(OC)cc4n3)CC2)cc1`, the MIC is over 100 µM in assay [1]; 20 µM (≈ 8.75 µg/mL) in assay [2]; over 100 µM in assay [3]; over 100 µM in assay [4]; 5 µM (≈ 2.19 µg/mL) in assay [5]; 5 µM (≈ 2.19 µg/mL) in assay [6]. For the same compound, the lowest concentration to inhibit growth in assay [7] (MIC) was 5 µM (≈ 2.19 µg/mL).

Turning to `COC(=O)c1nc(Cl)c(NC2CCN(Cc3ccccc3)CC2)nc1N`, the MIC in assay [8] and in assay [5] was over 50 µM in each case.

Consider `COc1cc2nc(N3CCC(Nc4ccc(C(=O)O)cc4)CC3)nc(OC)c2cc1OC`, for which the minimal inhibitory concentration (MIC) in assay [5] and in assay [6] was over 20 µM each time.

In the case of `Nc1nc(N2CCC(Nc3ccc(C(=O)O)cc3)CC2)nc2ccccc12`, the MIC in assay [5] and in assay [6] was over 100 µM in each case.

Consider `COC(=O)c1ncc(NC2CCN(c3nc(N)c4cc(OC)c(OC)cc4n3)CC2)nc1N`, for which the MIC in assay [8] and in assay [5] was over 50 µM throughout.

On to `COc1cc2nc(N3CCC(Nc4ccc(C(=O)OC(C)(C)C)cc4)CC3)nc(O)c2cc1OC`, for which the MIC in assay [5] and in assay [6] was over 100 µM in each case.

As for `COC(=O)c1ccc(NC2CCN(c3nc(N)c4cc(OC)c(OC)cc4n3)CC2)nc1`, the minimal inhibitory concentration (MIC) in assay [5] is over 50 µM; in assay [6], 25 µM (≈ 11 µg/mL).

In the case of `COc1cc2nc(N3CCC(Nc4ccc(C(=O)O)cc4)CC3)nc(O)c2cc1OC`, the MIC in assay [5] and in assay [6] was over 20 µM throughout.

On to `COC(=O)c1ccc(NC2CCN(Cc3ccccc3)CC2)cc1`, for which the MIC in assay [5] and in assay [6] was over 25 µM throughout.

With `COC(=O)c1nc(Cl)c(NC2CCN(C(=O)OC(C)(C)C)CC2)nc1N`, the MIC in assay [8] and in assay [5] was over 25 µM each time.

On to `CC(C)(C)OC(=O)c1ccc(NC2CCN(S(=O)(=O)c3ccc4ccccc4c3)CC2)cc1`, for which the minimal inhibitory concentration (MIC) in assay [5] and in assay [6] was over 25 µM throughout.

On to `CC(C)(C)OC(=O)c1ccc(NC2CCN(C(=O)c3ccc4ccccc4c3)CC2)cc1`, for which the MIC in assay [5] and in assay [6] was over 25 µM in each case.

Turning to `COc1cc2nc(N3CCC(Nc4ccc(C(=O)O)cc4)CC3)nc(Nc3ccc(C)cc3)c2cc1OC`, the minimal inhibitory concentration (MIC) in assay [5] and in assay [6] was over 20 µM in each case.

Take `COC(=O)c1nc(Cl)c(NC2CCNCC2)nc1N`: the MIC in assay [8] and in assay [5] was over 25 µM in each case.

Take `CC(C)(C)OC(=O)c1ccc(NC2CCNCC2)cc1`: the minimal inhibitory concentration (MIC) in assay [5] and in assay [6] was over 25 µM throughout.

In the case of `COc1ccc2[nH]c(N3CCC(Nc4ccc(C(=O)OC(C)(C)C)cc4)CC3)nc2c1`, the minimum inhibitory concentration (MIC) in assay [5] and in assay [6] was over 100 µM throughout.

As to `O=C(O)c1ccc(NC2CCN(c3ncccn3)CC2)cc1`, the minimal inhibitory concentration (MIC) in assay [5] and in assay [6] was over 25 µM throughout.

For `CC(C)(C)OC(=O)c1ccc(NC2CCN(c3nc(N)c4ccccc4n3)CC2)cc1`, the MIC in assay [5] and in assay [6] was under 100 µM each time.

Consider `COc1ccc2[nH]c(N3CCC(Nc4ccc(C(=O)O)cc4)CC3)nc2c1`, for which the minimum inhibitory concentration (MIC) in assay [5] and in assay [6] was over 25 µM in each case.

For the compound `COC(=O)c1nc(Cl)c(NNc2nc(N)c3cc(OC)c(OC)cc3n2)nc1N`, the MIC in assay [8] and in assay [5] was over 50 µM throughout.

Turning to `COc1cc2cnc(N3CCC(Nc4ccc(C(=O)OC(C)(C)C)cc4)CC3)nc2cc1OC`, the MIC in assay [5] and in assay [6] was over 20 µM in each case.

In the case of `COc1cc2nc(N3CCC(Nc4ccc(C(=O)O)cn4)CC3)nc(N)c2cc1OC`, the minimal inhibitory concentration (MIC) in assay [5] and in assay [6] was over 50 µM each time.

On to `COc1cc2nc(N3CCC(Nc4ccc(C(=O)OC(C)(C)C)cc4)CC3)nc(N)c2cc1OC`, for which the MIC in assay [1] was over 100 µM; in assay [2], 6 µM (≈ 2.88 µg/mL); in assay [3] it was over 100 µM; in assay [4], over 100 µM; in assay [5], 6 µM (≈ 2.88 µg/mL); in assay [6], 3 µM (≈ 1.44 µg/mL). In assay [7], this compound had a minimal inhibitory concentration (MIC) of 6 µM (≈ 2.88 µg/mL).

Take `CC(C)(C)OC(=O)c1ccc(NC2CCN(c3ncccn3)CC2)cc1`: the minimum inhibitory concentration (MIC) in assay [5] and in assay [6] was over 25 µM throughout.

As to `COC(=O)c1nc(Cl)c(NC2CCN(c3nc(N)c4cc(OC)c(OC)cc4n3)CC2)nc1N`, the MIC is 12 µM (≈ 5.87 µg/mL) in assay [8] and over 25 µM in assay [5].

In the case of `COc1cc2cnc(N3CCC(Nc4ccc(C(=O)O)cc4)CC3)nc2cc1OC`, the MIC in assay [5] and in assay [6] was over 20 µM each time.

On to `COc1cc2nc(N3CCC(Nc4ccc(C(=O)OC(C)(C)C)cc4)CC3)nc(Nc3ccc(C)cc3)c2cc1OC`, for which the MIC in assay [5] was 10 µM (≈ 5.7 µg/mL); in assay [6], 2.5 µM (≈ 1.42 µg/mL).

For `O=C(O)c1ccc(NC2CCN(c3ccc4ccccc4c3)CC2)cc1`, the MIC in assay [5] and in assay [6] was over 25 µM throughout.

For the compound `COc1cc2nc(N3CCC(Nc4nc(N)c(C(=O)O)nc4Cl)CC3)nc(N)c2cc1OC`, the minimal inhibitory concentration (MIC) in assay [8] and in assay [5] was over 100 µM each time.

On to `COc1cc2nc(N3CCC(Nc4ccc(C(=O)O)cc4[N+](=O)[O-])CC3)nc(N)c2cc1OC`, for which the MIC in assay [8] and in assay [5] was over 20 µM each time.

As for `CC(C)(C)OC(=O)c1ccc(NC2CCN(c3ccc4ccccc4c3)CC2)cc1`, the MIC in assay [5] and in assay [6] was over 25 µM each time.

Take `O=C(O)c1ccc(NC2CCN(S(=O)(=O)c3ccc4ccccc4c3)CC2)cc1`: the minimum inhibitory concentration (MIC) in assay [5] and in assay [6] was over 25 µM in each case.

Turning to `COc1cc2nc(N3CCC(Nc4ccc(C(=O)OC(C)(C)C)cc4)CC3)nc(OC)c2cc1OC`, the minimal inhibitory concentration (MIC) in assay [5] and in assay [6] was under 100 µM each time.

`O=C(O)c1ccc(NC2CCN(Cc3ccccc3)CC2)cc1`: the MIC in assay [5] and in assay [6] was over 25 µM throughout.

`COc1cc2nc(N3CCC(Nc4ccc(C(=O)O)cc4)CC3)nc(N)c2cc1OC`: the MIC was 6 µM (≈ 2.54 µg/mL) in assay [1]; over 100 µM in assay [2]; 6 µM (≈ 2.54 µg/mL) in assay [3]; 60 µM (≈ 25.4 µg/mL) in assay [4]; 0.4 µM (≈ 0.169 µg/mL) in assay [5]; over 25 µM in assay [6]. The minimum inhibitory concentration (MIC) in assay [7] is over 25 µM.

Take `COc1cc2nc(N3CCC(Nc4ccc(C(=O)OC(C)(C)C)cc4[N+](=O)[O-])CC3)nc(N)c2cc1OC`: the MIC in assay [8] came to 50 µM (≈ 26.2 µg/mL); in assay [5], 25 µM (≈ 13.1 µg/mL).

Turning to `O=C(O)c1ccc(NC2CCN(C(=O)c3ccc4ccccc4c3)CC2)cc1`, the MIC in assay [5] and in assay [6] was over 25 µM each time.

With `COc1cc2nc(N3CCC(Nc4cnc(C(=O)O)c(N)n4)CC3)nc(N)c2cc1OC`, the minimum inhibitory concentration (MIC) in assay [5] and in assay [6] was over 25 µM throughout.

In the case of `CC(C)(C)OC(=O)c1ccc(NC2CCN(Cc3ccccc3)CC2)cc1`, the MIC in assay [5] and in assay [6] was over 25 µM in each case.

The MIC is the lowest concentration that inhibits growth of the organism. High values mean a less susceptible organism, low ones a more susceptible organism.

Values taken from ChEMBL document CHEMBL1132470, “Structure-activity relationships of novel 2-substituted quinazoline antibacterial agents” (1999).
